The list is not random: actives were taken first. Their share in the collection is about 2%.
DNMT1 block: DNMT1 (human) enzyme inhibition; P26358; DNMT1 molecular beacon, Hinp1I cleavage, fluorescence; inhibition (reported as % activation of signal), % at 10 µM; 360,000 tested, 0.83% active; AID 588458; in the data active = inhibition above about 50%
CSN deneddyl inh: blocks human CSN-mediated cullin deneddylation; inhibition, % at 12.5 µM; Q92905; 360,000 tested, 0.38% active; AID 651999; Purified CSN, SCF-Nedd8-OG deneddylation, fluorescence polarization;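 active = pattern-corrected inhibition above about 35%, with an unprinted fluorescence ratio check between 0.5 and 1.5, limit read from the data, passing the limit was not always enough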
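Assay system: purified human Csn5 enzyme expressed in HEK293T cells; measure: % inhibition; also added: SCFSkp2-Nedd8OG substrate at 10 nM final; technique: fluorescence polarization; times: reaction 90 min, room temperature; medium: Tris buffer pH 7.5, NaCl, DTT, Tween-20, trehalose, ovalbumin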
Scp1 inh: inhibitors of human Scp-1 phosphatase | Q9GZU7 | Recombinant Scp1, phosphopeptide, malachite green phosphate absorbance | inhibition, % at 20 µM | 340,000 tested, 0.88% active;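 active = inhibition above about 50% at 20 µM, limit read from the data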
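Incubation: 45 min enzyme reaction at room temperature / System: truncated SCP-1 phosphatase (76-261aa) / Reagent: Phospho 17-mer peptide substrate / Buffer or medium: Acidic Tris acetate buffer with magnesium and detergent / Signal: absorbance at 630 nm / Doses: one concentration, 20 µM, with 1.0% DMSO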
STEP inh: blocks human striatal-enriched tyrosine phosphatase | recombinant STEP, OMFP fluorogenic substrate, fluorescence | inhibition, % at 20 µM | 360,000 tested, 0.25% active;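 active = inhibition at 20 µM, scaled per plate between control wells, above about 37%, limit read from the data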
Target sequence (P54829 whole entry, looked up): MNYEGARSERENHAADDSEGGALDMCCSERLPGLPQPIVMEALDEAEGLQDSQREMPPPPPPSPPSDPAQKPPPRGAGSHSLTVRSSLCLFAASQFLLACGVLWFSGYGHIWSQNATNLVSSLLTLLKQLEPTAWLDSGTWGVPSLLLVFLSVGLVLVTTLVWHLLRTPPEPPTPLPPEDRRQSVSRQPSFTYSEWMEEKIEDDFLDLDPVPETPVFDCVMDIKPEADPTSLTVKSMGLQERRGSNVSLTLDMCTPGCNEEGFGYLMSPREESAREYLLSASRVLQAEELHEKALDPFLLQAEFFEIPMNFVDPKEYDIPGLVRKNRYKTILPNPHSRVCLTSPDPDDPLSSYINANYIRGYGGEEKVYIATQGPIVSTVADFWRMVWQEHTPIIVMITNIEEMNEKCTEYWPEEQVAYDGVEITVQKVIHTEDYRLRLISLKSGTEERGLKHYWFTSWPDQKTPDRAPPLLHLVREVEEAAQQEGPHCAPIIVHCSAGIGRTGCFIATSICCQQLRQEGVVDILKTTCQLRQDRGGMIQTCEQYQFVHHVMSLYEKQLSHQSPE
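Assay system: isolated STEP enzyme. Buffer or medium: pH 6.0 Bis-Tris with DTT and Tween 20. Also added: fluorogenic phosphatase substrate OMFP at 25 µM final. Dosing: 20 µM, 1% DMSO. Timing: 20 min reaction, room temperature, in the dark. Measured by: fluorescence intensity, excitation 480 nm, emission 540 nm. Evaluation: normalized % inhibition.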
LMPTP inh: LMPTP (human) inhibition | inhibition, % at 20 µM | 360,000 tested, 0.22% active | recombinant LMPTP-A, OMFP fluorogenic substrate, fluorescence intensity | P24666;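 active = compounds that cut the enzyme signal by at least half of the control window in the single-dose screen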
Target sequence (P24666 whole entry, looked up): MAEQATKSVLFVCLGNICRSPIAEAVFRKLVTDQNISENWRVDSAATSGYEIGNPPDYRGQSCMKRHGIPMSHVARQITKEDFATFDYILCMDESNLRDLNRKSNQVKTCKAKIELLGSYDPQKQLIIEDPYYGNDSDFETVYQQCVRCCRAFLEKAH
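Assay system: LMPTP-A phosphatase enzyme | Input: 0.625 nM enzyme | Also added: Fluorogenic phosphatase substrate OMFP at 400 µM final | Compound dosing: One test concentration per compound, 20 µM, with 3% DMSO overall | Schedule: 50 min enzyme reaction at room temperature, protected from light | Signal: Fluorescence intensity | Benchmarks: no-enzyme and uninhibited controls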
SUMO1-SIM PPI: alters human SUMO1 binding to SIM partners | P63165 | SUMO1 binding to a labelled peptide, TR-FRET, 1 h | inhibition, % at 20 µM | 360,000 tested, 0.33% active | AID 602429; in the data active = inhibition above about 37%
Scp-1 conf: Scp-1 (human) inhibition, single-dose confirmed; AID 540281; shares compounds with Scp1 inh; 2,500 tested, 61% active; recombinant SCP-1 catalytic domain, phosphate release, malachite green absorbance; inhibition, % at 20 µM
MG interference: counter-screen for Scp-1 inhibitors: colorimetric interference; 2,500 tested, under 10 active; shares compounds with Scp1 inh; apparent inhibition (interference), % at 20 µM; Colorimetric interference counterscreen, malachite green absorbance 630 nm;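 also: compounds added after enzyme reaction finished so only phosphate colour detection is probed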
Scp-1 Tm shift: validation of human Scp-1 inhibitors by thermal shift binding; Recombinant SCP1, Sypro Orange thermal shift Tm; shares compounds with Scp1 inh; 1,500 tested, 25% active; thermal shift relative to vanadate control, % at 40 µM;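 active = substances whose mean melting-temperature shift, as a percentage of the reference inhibitor's shift, reaches about 5.3%, limit read from the data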
Numbers stand for hits; - = inactive; . = no result shown.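 The calls were made as follows, unless noted: active = inhibition of at least 30% at 20 µM; inactive = the rest.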

SMILES | DNMT1 block | CSN deneddyl inh | Scp1 inh | STEP inh | LMPTP inh | SUMO1-SIM PPI | Scp-1 conf | MG interference | others
CC1(C)C(=O)Nc2ccccc2N1C(=O)COC(=O)c1cccnc1 | - | - | - | - | - | - | . | .
O=C(CC(=O)c1ccccc1)Nc1cccc([N+](=O)[O-])c1 | - | - | . | - | - | - | . | .
CCN1C(=O)/C(=C/C=C2\C=CN(CC)c3ccccc32)SC1=S | - | - | - | - | - | - | . | .
CC1=C(C(=O)OCc2ccc([N+](=O)[O-])cc2)N2C(=O)C(NC(=O)Cc3ccccc3)C2SC1 (stereo not drawn) | - | - | - | - | - | - | . | .
CCCCCc1ccnc(CC(=O)c2ccc(OC)cc2)c1 | - | - | 94.0 | - | - | - | - | -
Cc1cc(C)c2c(n1)SCC(=O)N2CC(=O)Nc1c(C)cccc1C | - | - | 52 | - | - | - | - | -
Cc1c(C(=O)O)oc2ccc(S(=O)(=O)NCCC3=CCCCC3)cc12 | - | - | 52 | - | - | - | - | -
CC(=O)N1CCN(c2ccc(NC(=O)c3cccc(C)c3)cc2)CC1 | - | - | - | - | - | - | . | .
CC(=O)NN1C(=O)/C(=C\c2ccccc2)SC1=S | - | - | - | - | - | - | . | .
C[C@@H]1CN([C@@H](C)CO)C(=O)Cc2cc(NS(=O)(=O)c3cn(C)cn3)ccc2O[C@@H]1CN(C)C(=O)Nc1ccccc1 | - | - | 88 | - | - | - | 62 | - | Scp-1 Tm shift=-
Fc1ccc(Sc2ccccc2CNC2=NCCN2)cc1 | - | - | 52 | - | - | - | 84 | - | Scp-1 Tm shift=-
CC[n+]1c(/C=C/Nc2ccccc2)oc2ccc(OC)cc21 | - | - | - | - | - | - | . | .
CCN(CC)S(=O)(=O)c1cccc(C(=O)N/N=C/c2ccc(O)c(O)c2O)c1 | - | - | - | - | - | - | . | .
CC1C(C#N)=C(N)OC2=C1C(=O)CC(c1ccccc1)C2 (stereo not drawn) | - | - | 55 | - | - | - | - | -
CCn1c2ccccc2c2cc(NC(=O)COC(=O)c3ccccc3F)ccc21 | - | - | - | - | - | - | . | .
O=C(NNC(=O)c1cc(Cl)ccc1O)c1cccc(S(=O)(=O)N2CCOCC2)c1 | - | - | - | - | - | - | . | .
Cc1cccc(NC(=O)CN2C(=O)S/C(=C\c3ccc(-c4cccc(C(=O)O)c4C)o3)C2=O)c1 | . | . | 78 | . | . | . | 81 | - | Scp-1 Tm shift=8.1
O=C(COc1ncnc2sccc12)N1CCN(C(=O)c2ccco2)CC1 | - | - | 92 | - | - | 47 | 64 | - | Scp-1 Tm shift=-
COc1ccc(C2CCCN2CC(O)COc2ccccc2C(C)C)cc1 (stereo not drawn) | - | - | 61 | - | - | - | - | -
CNC(=S)N1N=C(c2cccs2)CC1c1ccc(F)cc1 (stereo not drawn) | - | - | - | - | - | - | . | .
CC1CCCC/C1=N\NC(=S)NCCc1ccccc1 (stereo not drawn) | - | - | - | - | - | - | . | .
CCC1SC2=NC(C)=C(C(=O)OCCOC)C(/C=C/c3ccccc3OC)N2C1=O (stereo not drawn) | - | - | 58 | - | - | - | - | -
Cc1ccc(Nc2c([N+](=O)[O-])ccc3nonc23)c(C)c1 | - | - | - | - | - | - | . | .
C[n+]1cn(/N=C/c2ccccc2)c2ccccc21 | - | - | 113 | - | - | - | - | -
COc1ccc(-c2coc(CCC(=O)N3CCN(c4cc(C)ccc4C)CC3)n2)cc1 | - | - | - | - | - | - | . | .
SMILES | DNMT1 block | CSN deneddyl inh | Scp1 inh | STEP inh | LMPTP inh | SUMO1-SIM PPI | Scp-1 conf | MG interference | others
O=C(CN1C(=O)NC2(CCCCC2)C1=O)Nc1nc2c(F)cc(F)cc2s1 | - | - | - | - | - | - | - | -
CCOC(=O)CSc1[nH]c(=O)cc(C)c1C#N | - | - | 50 | - | - | - | - | -
CC(=O)c1ccccc1NS(=O)(=O)c1cccc2nsnc12 | 51.1 | - | 80.0 | 96.7 | 68.1 | - | 51.3 | - | Scp-1 Tm shift=-
COc1ccccc1Cc1c(-c2ccccc2)nc2ccc(Br)cn12 | - | - | . | - | - | - | . | .
C=CCn1c(SCC(=O)NNC(=O)Nc2ccc(C)cc2)nnc1-c1ccccc1 | - | - | - | - | - | - | . | .
Cc1cccc(NC(=O)c2cnc3ccccn3c2=O)c1 | - | - | - | - | - | - | . | .
O=C(NCc1ccccc1)C1CC(=O)N(c2ccc(OCC(=O)N3CCOCC3)cc2)C1 (stereo not drawn) | - | - | - | - | - | - | . | .
O=C(Cn1c(=O)cnc2ccccc21)Nc1cc(Cl)ccc1N1CCOCC1 | - | - | 53 | - | - | - | 48 | - | Scp-1 Tm shift=-
N#Cc1c(-c2ccco2)cc(-c2ccccc2)[nH]c1=O | - | - | - | - | - | - | . | .
O=C(O)/C=C\C(=O)Nc1ccccc1C(=O)N1CCC(O)(c2ccc(Cl)cc2)CC1 | - | - | - | - | - | - | . | .
Cc1cc(NC(=O)c2ccc(C)c([N+](=O)[O-])c2)no1 | - | - | - | - | - | - | . | .
O=C(Nc1ccccc1C(=O)N1CCCCCC1)c1ccccc1 | - | - | 58.5 | - | - | - | - | -
CCn1c(=O)c(=O)[nH]c2cc(C(=O)NCc3ccc(F)cc3)ccc21 | - | - | - | - | - | - | - | -
CCc1ccc(N(C(=O)c2csnn2)C(C(=O)NC(C)(C)CC)c2ccccn2)cc1 (stereo not drawn) | - | - | - | - | - | - | . | .
O=C(O)c1ccc2c(=O)n3c(nc2c1)/C(=C/c1ccc(Cl)c(Cl)c1)CC3 | - | - | 55.0 | - | - | - | - | -
CCN(CC)S(=O)(=O)c1ccc(-c2nnc(SCC(=O)N3CCOCC3)o2)cc1 | - | - | - | - | - | - | . | .
Nc1cc(S(=O)(=O)Nc2ccccc2Cl)ccc1N1CCOCC1 | - | - | - | - | - | - | . | .
N#C/C(=C\c1ccc([N+](=O)[O-])o1)c1nc2ccccc2[nH]1 | . | . | - | . | . | . | . | .
Cc1ccc2nc(SCC(=O)Nc3ccc(F)cc3)nc(=O)n2c1 | - | - | - | - | - | - | . | .
COc1ccc(N=Cc2sc(O)c3ccccc23)cc1 | - | - | - | - | - | - | . | .
C[N+]1(C2CCC3CCCC2C3O)CCCCC1 (stereo not drawn) | - | - | 96 | - | - | - | 78 | - | Scp-1 Tm shift=-
CCN(CC)C(=S)SC1CCCCN(C(=O)c2ccccc2)C1=O (stereo not drawn) | - | - | - | - | - | - | . | .
C=CCn1c(COc2ccccc2F)nnc1SCC(=O)NC(=O)NCc1ccco1 | - | - | 91 | - | - | - | 65 | - | Scp-1 Tm shift=-

Screening data (PubChem)
